A selection: hits, their analogues and other compounds. The true share with any hit is near 1.1%.
PDI inh – inhibitors of human PDI, primary screen, biochemical, turbidity, single point, plate reader; Protein disulfide-isomerase (Homo sapiens), P07237; PDI insulin aggregation turbidity, A650, 90 min; inhibition, % at 10 µM; 350,000 compounds, 0.052% hits; AID 588391, 2011;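 active = mean inhibition across replicates of 30% or more, whatever share of single replicates reach that level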
ERAP1 HTS inh – human ERAP1 aminopeptidase inhibitors, primary screen, biochemical, single point, plate reader | Endoplasmic reticulum aminopeptidase 1 (Homo sapiens), Q9NZ08 | recombinant ERAP1, Leu-AMC fluorescence, 60 min | inhibition, % at 10.7 µM | 340,000 compounds, 0.15% hits | AID 652197, 2013;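 active = mean replicate inhibition of at least 30%, or all replicates individually reaching that 30% level; inactive = mean below 30% and not every replicate reaching it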;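 also: 0% = neutral control wells and 100% = L-leucinethiol positive control wells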
CAL PDZ FP-1 – CAL PDZ peptide-binding inhibitors, primary screen, biochemical, fluorescence polarization, Cer-tagged CAL PDZ, HTS | Golgi-associated PDZ and coiled-coil motif-containing protein (Homo sapiens), Q9HD26 | purified CAL PDZ, TMR-peptide fluorescence polarization, 1 h | inhibition, % at 20 µM | 330,000 compounds, 0.02% hits;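 active = highest replicate inhibition of at least 40%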;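 also: plate controls were DMSO neutral control wells for no effect and unlabeled competitor peptide control wells for full effect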
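material = purified tagged CAL PDZ domain construct (CerCALP) | compound dosing = 20 µM, one dose | times = 1 h at RT | measured by = fluorescence polarization from S- and P-plane intensities, G-factor corrected | read-out = inhibition from polarization loss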
Rin1-Abl PPI inh – inhibitors of Rin1-Abl protein binding, primary screen, biochemical, TR-FRET. Tyrosine-protein kinase ABL1 (Homo sapiens) + Ras and Rab interactor 1 (Homo sapiens), …. inhibition, % at 7.35 µM. 360,000 compounds, 0.4% hits. AID 588664, 2011; in the data active = inhibition above about 5%, passing the limit was not always enough
CAL PDZ FP-2 – untagged CAL PDZ binding inhibitors, primary screen, biochemical, fluorescence polarization, HTS; purified CAL PDZ, TMR-peptide fluorescence polarization, 1 h; 300,000 compounds, 0.92% hits; Golgi-associated PDZ and coiled-coil motif-containing protein (Homo sapiens), Q9HD26; inhibition, % at 24.9 µM;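 active = mean inhibition of at least 30% with at least half of replicates also reaching 30%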;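 also: 0% = DMSO neutral control and 100% = excess unlabeled competitor peptide PRC23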
ERp5 block – inhibitors of ERp5-driven insulin aggregation, primary screen, biochemical, turbidity, absorbance 650 nm, single point; Protein disulfide-isomerase A6 (Homo sapiens), Q15084; 90 min; inhibition, % at 9.99 µM; 350,000 compounds, 0.05% hits;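 active = mean replicate inhibition above about 25%, with every replicate also reaching it, limit read from the data, passing the limit was not always enough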
Target sequence (Q15084 whole entry, looked up): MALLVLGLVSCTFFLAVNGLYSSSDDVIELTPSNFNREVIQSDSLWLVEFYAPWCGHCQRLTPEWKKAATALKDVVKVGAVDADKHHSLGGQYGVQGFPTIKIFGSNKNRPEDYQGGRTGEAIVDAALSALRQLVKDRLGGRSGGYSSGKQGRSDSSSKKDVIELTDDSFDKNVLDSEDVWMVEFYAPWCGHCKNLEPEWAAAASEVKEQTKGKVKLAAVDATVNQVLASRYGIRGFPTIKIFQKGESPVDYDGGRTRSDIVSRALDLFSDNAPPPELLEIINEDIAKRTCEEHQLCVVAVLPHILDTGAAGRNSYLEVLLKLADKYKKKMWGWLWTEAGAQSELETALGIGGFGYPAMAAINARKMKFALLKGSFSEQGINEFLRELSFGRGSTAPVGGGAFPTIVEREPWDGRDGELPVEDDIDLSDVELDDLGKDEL
Numbers without * were called inactive; / = not tested or not shown; ! = not active in a repeat.

SMILES | PDI inh | ERAP1 HTS inh | CAL PDZ FP-1 | Rin1-Abl PPI inh | CAL PDZ FP-2 | ERp5 block
O=C(NCc1ccc(Cl)cc1)c1cc2ccccc2oc1=O | 2 | -2 | -1 | -3 | -3 | 3
NC(=NCCc1ccc(Cl)cc1)NS(=O)(=O)c1ccc(F)cc1 | 11 | / | -1 | 0 | 46* | /
O=C(Nc1ccccc1N1CCOCC1)c1ccc(S(=O)(=O)NCc2ccco2)cc1 | 5 | -15 | -1 | -3 | 3 | -7
CCN1C(=O)C2C(c3ccccc3F)NC(Cc3ccc(O)cc3)(C(=O)OC)C2C1=O (centres undefined) | 53* | / | -2 | 0 | -1 | /
CCC(=O)NC(c1cccs1)c1ccc2cccnc2c1O (centres undefined) | -4 | 4 | -2 | 9.8* | -2 | 2
CCCNC(=O)C1CCC(CNS(=O)(=O)c2ccc3c(c2)CC(C)N3C(C)=O)CC1 (centres undefined) | 0 | -1 | 0 | -3 | 82* | 3
CCC(=O)Nc1ccc2c(c1)C(=O)N(C)[C@H]1CC[C@H](CC(=O)Nc3cccc(F)c3)O[C@@H]1CO2 | / | -1 | / | / | / | 0
CCc1nnc(NC(=O)c2cc(C)nc3ccccc23)s1 | 1 | -2 | -1 | 1 | 65* | -1
c1ccc(CCC2CCCCN2Cc2cn[nH]c2-c2cc3ccccc3o2)nc1 (centres undefined) | 4 | -1 | -1 | 0 | 101* | 1
CC1(C(=O)Nc2cccc(NS(C)(=O)=O)c2)Cc2c(-c3cccc(C(N)=O)c3)ccnc2O1 (centres undefined) | -52 | 1 | / | 1 | / | -6
O=C(c1cc(COc2ccc(F)cc2Cl)on1)N1CCCCC1c1cccnc1 (centres undefined) | 10 | 1 | -1 | 6 | -5 | 3
COc1cccc(/C=N/NC(=O)c2cnccn2)c1O | 0 | -1 | -2 | 0 | 90* | 2
CC(=O)N1CCN(c2ccc(NCc3ccc4c(c3)OCO4)cc2)CC1 | 5 | / | -2 | -5 | 2 | /
Cn1cnc2c1c(=O)n(Cc1cccc(F)c1)c(=O)n2C | -1 | -3 | -1 | 0 | -1 | 5
Cc1noc(C)c1NC(=O)N(C)C[C@H]1OCCCC[C@H](C)Oc2ccc(NS(=O)(=O)c3ccc(Cl)cc3)cc2C(=O)N([C@@H](C)CO)C[C@@H]1C | / | -3 | / | / | / | 0
CC(C)NC(=O)N[C@H]1C=C[C@H](CC(=O)O)O[C@H]1CO | / | 2 | / | / | / | -3
CNC(=O)c1cc(Nc2nnc(C)c3ccccc23)ccc1OC | 3 | / | / | 0 | 35* | /
COc1cc(OC)c(C(=O)Nc2cccc3ccccc23)cc1OC | -6 | 2 | -2 | -2 | 33* | -4
Cc1c(CCC(=O)NCCCCCC(=O)O)c(=O)oc2cc3occ(-c4ccccc4)c3cc12 | 3 | 35* | -3 | 1 | -6 | -2
CCC(C)c1ccccc1NC(=O)COC(=O)CCc1cc(OC)c(OC)c(OC)c1 (centres undefined) | 15 | / | -1 | 0 | 83* | /
C[C@H]1CN([C@@H](C)CO)C(=O)c2cc(C#Cc3ccccc3)cnc2O[C@@H]1CN(C)C(=O)c1ccccn1 | / | 2 | / | / | / | -3
CCC(=O)N(C)C[C@H]1Oc2cc(-c3ccc(C#N)cc3)ccc2S(=O)(=O)N([C@@H](C)CO)C[C@@H]1C | / | 1 | / | / | / | 85*
COc1ccc(C2NCCc3c2[nH]c2ccccc32)cc1COc1ccc(F)cc1 (centres undefined) | 1 | -2 | -3 | 2 | 11 | 5
O=C(CN1CCN(Cc2ccccc2)CC1)N=Nc1c(O)[nH]c2ccccc12 | -1 | / | -3 | -6 | 2 | /
CO[C@H]1CN(C)C(=O)c2cc(NC(=O)C3CCCCC3)ccc2OC[C@H](C)N(C)C[C@@H]1C | / | 1 | / | / | / | 8
SMILES | PDI inh | ERAP1 HTS inh | CAL PDZ FP-1 | Rin1-Abl PPI inh | CAL PDZ FP-2 | ERp5 block
O=C(c1cccnc1)N1CC2(C1)[C@H](c1ccccc1)[C@@H](CO)N2C(=O)CC1CC1 | / | 0 | / | / | / | -2
COc1cc(C2C(C#N)=C(SC)NC3=C2C(=O)CCC3)ccc1O (centres undefined) | 3 | 1 | -1 | 0 | 89* | 3
COc1ccc(NC(=O)N[C@@H]2CC[C@H](CCn3cc(-c4ccccn4)nn3)O[C@@H]2CO)cc1 | / | 1 | / | / | / | 3
CN(C)CC(=O)N1CCCCN2[C@@H](CO)[C@@H](c3ccc(/C=C/c4ccccc4)cc3)[C@@H]2C1 | / | 0 | / | / | / | 2
Cn1c(C(=O)N2CCN(c3ccccn3)CC2)cc2ccccc21 | 11 | / | -1 | 2 | -4 | 2
O=C(O)c1ccccc1Sc1ncnc2sc3c(c12)CCC3 | 7 | 7 | / | -25 | 65* | -1
Cc1cn(S(=O)(=O)c2ccc(Cl)cc2)c(C)n1 | 2 | -1 | -1 | 0 | 78* | 3
Cc1ccccc1-c1ccc2c(c1)O[C@@H](CN(C)Cc1ccc(C(=O)O)cc1)[C@H](C)CN([C@@H](C)CO)S2(=O)=O | / | 2 | / | / | / | 0
CC1CN(C(=O)/C=C/c2ccc([N+](=O)[O-])s2)CC(C)O1 (centres undefined) | -2 | 3 | 0 | -3 | 40* | 2
Oc1ccc(CN2CCCCC2)c2cccnc12 | -4 | 0 | -2 | 2 | 0 | -6
CO[C@@H]1CN(C)C(=O)c2cc(NC(=O)CC(F)(F)F)ccc2OC[C@@H](C)N(C(=O)C2CCOCC2)C[C@@H]1C | / | 1 | / | / | / | 4
COc1ccc(NC(=O)N(C)C[C@H]2Oc3c(NS(C)(=O)=O)cccc3C(=O)N([C@H](C)CO)C[C@@H]2C)cc1 | / | 1 | / | / | / | -4
O=C(Nc1cccnc1)c1cccc(S(=O)(=O)N2CCc3ccccc32)c1 | 4 | -2 | -3 | -1 | 73* | 2
O=C(CSc1ccccc1C(=O)O)NC1CCCCCC1 | -1 | -2 | -1 | -3 | -10 | 4
C[C@H]1CCCCO[C@H](CN(C)S(=O)(=O)c2cccs2)[C@@H](C)CN([C@@H](C)CO)C(=O)c2cc(NC(=O)CCCN(C)C)ccc2O1 | / | 2 | / | / | / | 3
COc1ccc(NC(=O)Nc2cccc3c2O[C@@H](CN(C)C)[C@@H](C)CN([C@H](C)CO)C3=O)cc1 | / | 1 | / | / | / | 2
C[C@@H]1CN([C@@H](C)CO)C(=O)c2cc(NC(=O)c3ccncc3)ccc2O[C@H]1CN(C)C(=O)Nc1ccccc1 | / | 0 | / | / | / | 3
CCCN(CC(=O)Nc1ccccc1C)C(=O)COc1c(C)cccc1C | 6 | 4 | 0 | 2 | 45* | 6
COc1ccc(-c2nn(CCC#N)cc2/C=N/O)cc1OC | -1 | -1 | 9 | -1 | 58* | 1
CN(C)c1ccc(/C=N/NC(=O)CSc2ccccn2)cc1 | -9 | 2 | -2 | -3 | 1 | 4
CN1CCN(Cc2nc3ccccc3c(=O)n2Cc2nc(-c3ccc4ccccc4c3)cs2)CC1 | 44*! | 3 | -5 | -5 | -4 | 13

Screening results from PubChem BioAssay.
